Laboratory results reported in paper PMC4658283 (Toxicology, 2015).
Where a name gives a salt, the structure may show the parent alone.

Legend:
Format in all cases: in vivo, rat
[1] = PCB 95 and OH-PCB tissue levels by GC-ECD
Procedure, shortened: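 Killed 4 h after last injection (~28 h post-PCB). Tissues homogenized with diatomaceous earth and extracted over Florisil. OH-PCBs analysed as methylated derivatives; splitless injection at 280°C; PCB 204 internal standard.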

[2] = Enantioselective analysis of PCB 95 in tissues; conditions: both experimental groups
CYP2B protein = assay: Western blot analysis of CYP2B protein in liver and cortex microsomes; conditions: liver microsomes; 7 d exposure
[3] = both experimental groups dosed with PCB 95

Row | SMILES | detection of OH-PCB metabolite in blood and liver [1, 3] | other results
1 | Oc1cc(Cl)c(-c2cc(Cl)ccc2Cl)c(Cl)c1Cl [4-95, 2,2′,3,5′,6-pentachlorobiphenyl-4-ol] | detected | –
2 | CN1CCC[C@H]1c1cccnc1 [Nicotine, (−)-Nicotine hydrogen tartrate salt, reference compound] | – | effect of nicotine co-exposure on levels of the parent compound PCB 95 in tissues ([1]; nicotine 1 mg/kg/d s.c. 7 d plus PCB 95 6 mg/kg/d p.o., cortex, cerebellum, adipose, blood, liver, muscle): no effect
3 | Oc1cc(Cl)c(-c2c(Cl)ccc(Cl)c2Cl)cc1Cl [4′-95] | detected | –
4 | COc1c(Cl)c(Cl)c(-c2cc(Cl)ccc2Cl)c(Cl)c1OC [4,5-95, 4,5-dimethoxy-2,2′,3,5′,6-pentachlorobiphenyl] | detected | –
5 | Oc1cc(Cl)c(Cl)c(-c2cc(Cl)ccc2Cl)c1Cl [5-95, 2,2′,3,5′,6-pentachlorobiphenyl-5-ol] | detected | detection of metabolite in adipose tissue [1, 3]: detected as a minor metabolite
6 | Clc1ccc(Cl)c(-c2c(Cl)ccc(Cl)c2Cl)c1 [PCB 95, 2,2′,3,5′,6-Pentachlorobiphenyl] | – | rank order of tissue EF values for PCB 95 [2]: blood (sample pooled across experimental groups) > liver > muscle (samples pooled within experimental groups) > cortex > adipose; hepatic CYP2B protein levels relative to vehicle controls (densitometry, normalized to GAPDH) (CYP2B protein): neither nicotine nor PCB 95 alone changed hepatic CYP2B levels
7 | COc1c(Cl)cc(Cl)c(-c2cc(Cl)ccc2Cl)c1Cl [3-103, 3-Methoxy-2,2′,4,5′,6-pentachlorobiphenyl] | detected | –
